In ChEMBL document CHEMBL4330094, “Potent Metabolic Sialylation Inhibitors Based on C-5-Modified Fluorinated Sialic Acids” (J Med Chem, 2019):
Calls of active or inactive are those of the source. The calls are words filed in the database; no cut-off is given here.

System: B16-F10
Assay: Effect on total cell surface glycosylation in mouse B16F10 cells assessed as inhibition of biotinylated PHA-L lectin binding at 102.4 uM after 3 days by flow cytometry
Type: cell-based
Details: b16-f10, 72 h
Method in brief: (§1)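 B16-F10 cells were exposed 3 days to 102.4 µM compound or DMSO. Staining used biotinylated lectins (AAL 5, PNA 5, GSL-I 1, LCA 1, PHA-L 1, PSA 1, SJA 1, WGA 1 µg/ml) in carbo-free blocking buffer with 1 mM CaCl and 1 mM MgCl for 45-60 min at 4 °C, then streptavidin-PE for 20 min at 4 °C. Flow cytometry read-out was MFI, mean ± SEM from two independent experiments.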

| Compound | Activity |
| --- | --- |
| COC(=O)C1(OC(C)=O)O[C@@H]([C@H](OC(C)=O)[C@@H](COC(C)=O)OC(C)=O)[C@H](NC(=O)COC(C)=O)[C@@H](OC(C)=O)[C@H]1F (some centres undefined) | Non-Toxic |

System: B16-F10
Assay: Effect on total cell surface glycosylation in mouse B16F10 cells assessed as inhibition of biotinylated SJA-lectin binding at 102.4 uM after 3 days by flow cytometry
Type: cell-based
Details: b16-f10, 72 h
Method in brief: as §1

| Compound | Activity |
| --- | --- |
| COC(=O)C1(OC(C)=O)O[C@@H]([C@H](OC(C)=O)[C@@H](COC(C)=O)OC(C)=O)[C@H](NC(=O)COC(C)=O)[C@@H](OC(C)=O)[C@H]1F (some centres undefined) | Non-Toxic |

System: B16-F10
Assay: Effect on total cell surface glycosylation in mouse B16F10 cells assessed as inhibition of biotinylated AAL-lectin binding at 102.4 uM after 3 days by flow cytometry
Type: cell-based
Details: b16-f10, 72 h
Method in brief: as §1

| Compound | Activity |
| --- | --- |
| COC(=O)C1(OC(C)=O)O[C@@H]([C@H](OC(C)=O)[C@@H](COC(C)=O)OC(C)=O)[C@H](NC(=O)COC(C)=O)[C@@H](OC(C)=O)[C@H]1F (some centres undefined) | Non-Toxic |

System: B16-F10
Assay: Effect on total cell surface glycosylation in mouse B16F10 cells assessed as inhibition of biotinylated LCA-lectin binding at 102.4 uM after 3 days by flow cytometry
Type: cell-based
Details: b16-f10, 72 h
Method in brief: as §1

| Compound | Activity |
| --- | --- |
| COC(=O)C1(OC(C)=O)O[C@@H]([C@H](OC(C)=O)[C@@H](COC(C)=O)OC(C)=O)[C@H](NC(=O)COC(C)=O)[C@@H](OC(C)=O)[C@H]1F (some centres undefined) | Non-Toxic |

System: B16-F10
Assay: Effect on total cell surface glycosylation in mouse B16F10 cells assessed as inhibition of biotinylated GSL1-lectin binding at 102.4 uM after 3 days by flow cytometry
Type: cell-based
Details: b16-f10, 72 h
Method in brief: as §1

| Compound | Activity |
| --- | --- |
| COC(=O)C1(OC(C)=O)O[C@@H]([C@H](OC(C)=O)[C@@H](COC(C)=O)OC(C)=O)[C@H](NC(=O)COC(C)=O)[C@@H](OC(C)=O)[C@H]1F (some centres undefined) | Non-Toxic |

System: B16-F10
Assay: Inhibition of sialyltransferase in mouse B16-F10 cells assessed as recovery time for sialylation at 25.6 uM pretreated for 3 days followed by washing and re-seeding and measured after 6 days by biotinylated MAL2 lectin-based flow cytometry
Type: cell-based
Details: not given
Method in brief: (§2)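 B16-F10 cells were pretreated 3 days with 25.6 or 51.2 µM compound or DMSO, washed, reseeded, and sampled daily for 6 days. They were stained with biotinylated MALII (5 µg/ml, 45-60 min, 4 °C) plus streptavidin-PE. Flow cytometry MFI was normalized to control as % lectin binding.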

| Compound | sialylation recovery time |
| --- | --- |
| COC(=O)C1(OC(C)=O)O[C@@H]([C@H](OC(C)=O)[C@@H](COC(C)=O)OC(C)=O)[C@H](NC(=O)COC(C)=O)[C@@H](OC(C)=O)[C@H]1F (some centres undefined) | Active |

System: not listed separately
Assay: Inhibition of sialyltransferase in mouse B16F10 cells assessed as decrease in lectin binding after 3 days by biotinylated MAL2 lectin and streptavidin-PE based flow cytometry
Type: cell-based
Details: not given
Method in brief: (§3)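 Each cell line was incubated 3 days with increasing compound concentrations or equivalent DMSO. Cells were stained with biotinylated MALII (5 µg/ml) in carbo-free blocking buffer with 1 mM CaCl/MgCl for 45-60 min at 4 °C, washed in PBS/1% BSA/0.02% azide, then stained with streptavidin-PE for 20 min at 4 °C. For flow cytometry, MFI was normalized to control as % lectin binding.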

| EC50 | Compound |
| --- | --- |
| 4.98 µM | COC(=O)C1(OC(C)=O)O[C@@H]([C@H](OC(C)=O)[C@@H](COC(C)=O)OC(C)=O)[C@H](NC(=O)COC(C)=O)[C@@H](OC(C)=O)[C@H]1F (some centres undefined) |

System: not listed separately
Assay: Inhibition of sialyltransferase in mouse EL4 cells assessed as decrease in lectin binding after 3 days by biotinylated MAL2 lectin and streptavidin-PE based flow cytometry
Type: cell-based
Details: not given
Method in brief: as §3

| EC50 | Compound |
| --- | --- |
| > 102 µM | COC(=O)C1(OC(C)=O)O[C@@H]([C@H](OC(C)=O)[C@@H](COC(C)=O)OC(C)=O)[C@H](NC(=O)COC(C)=O)[C@@H](OC(C)=O)[C@H]1F (some centres undefined) |

System: B16-F10
Assay: Effect on total cell surface glycosylation in mouse B16F10 cells assessed as inhibition of biotinylated PSA-lectin binding at 102.4 uM after 3 days by flow cytometry
Type: cell-based
Details: b16-f10, 72 h
Method in brief: as §1

| Compound | Activity |
| --- | --- |
| COC(=O)C1(OC(C)=O)O[C@@H]([C@H](OC(C)=O)[C@@H](COC(C)=O)OC(C)=O)[C@H](NC(=O)COC(C)=O)[C@@H](OC(C)=O)[C@H]1F (some centres undefined) | Non-Toxic |

System: not listed separately
Assay: Inhibition of sialyltransferase in HEK293 cells assessed as decrease in lectin binding after 3 days by biotinylated MAL2 lectin and streptavidin-PE based flow cytometry
Type: cell-based, Homo sapiens
Details: not given
Method in brief: as §3

| EC50 | Compound |
| --- | --- |
| 53.6 µM | COC(=O)C1(OC(C)=O)O[C@@H]([C@H](OC(C)=O)[C@@H](COC(C)=O)OC(C)=O)[C@H](NC(=O)COC(C)=O)[C@@H](OC(C)=O)[C@H]1F (some centres undefined) |

System: B16-F10
Assay: Relative inhibitory potency, ratio of SiaFAc to compound EC50 for inhibition of sialyltransferase in mouse B16-F10 cells
Type: cell-based
Details: not given

| Compound | Ratio EC50 |
| --- | --- |
| COC(=O)C1(OC(C)=O)O[C@@H]([C@H](OC(C)=O)[C@@H](COC(C)=O)OC(C)=O)[C@H](NC(=O)COC(C)=O)[C@@H](OC(C)=O)[C@H]1F (some centres undefined) | 5 |

System: B16-F10
Assay: Inhibition of sialyltransferase in mouse B16-F10 cells assessed as recovery time for sialylation at 51.2 uM pretreated for 3 days followed by washing and re-seeding and measured after 6 days by biotinylated MAL2 lectin-based flow cytometry
Type: cell-based
Details: not given
Method in brief: as §2

| Compound | TIME |
| --- | --- |
| COC(=O)C1(OC(C)=O)O[C@@H]([C@H](OC(C)=O)[C@@H](COC(C)=O)OC(C)=O)[C@H](NC(=O)COC(C)=O)[C@@H](OC(C)=O)[C@H]1F (some centres undefined) | 48 to 72 h |

System: not listed separately
Assay: Inhibition of sialyltransferase in human THP1 cells assessed as decrease in lectin binding after 3 days by biotinylated MAL2 lectin and streptavidin-PE based flow cytometry
Type: cell-based
Details: not given
Method in brief: as §3

| EC50 | Compound |
| --- | --- |
| 4.24 µM | COC(=O)C1(OC(C)=O)O[C@@H]([C@H](OC(C)=O)[C@@H](COC(C)=O)OC(C)=O)[C@H](NC(=O)COC(C)=O)[C@@H](OC(C)=O)[C@H]1F (some centres undefined) |

System: B16-F10
Assay: Effect on total cell surface glycosylation in mouse B16F10 cells assessed as inhibition of biotinylated WGA-lectin binding at 102.4 uM after 3 days by flow cytometry
Type: cell-based
Details: b16-f10, 72 h
Method in brief: as §1

| Compound | Activity |
| --- | --- |
| COC(=O)C1(OC(C)=O)O[C@@H]([C@H](OC(C)=O)[C@@H](COC(C)=O)OC(C)=O)[C@H](NC(=O)COC(C)=O)[C@@H](OC(C)=O)[C@H]1F (some centres undefined) | Non-Toxic |

System: B16-F10
Assay: Cytotoxicity against mouse B16F10 cells assessed as reduction in metabolic activity at 204.8 uM after 3 days by MTT assay
Type: ADME, cell-based
Details: b16-f10, 72 h

| Compound | Activity |
| --- | --- |
| COC(=O)C1(OC(C)=O)O[C@@H]([C@H](OC(C)=O)[C@@H](COC(C)=O)OC(C)=O)[C@H](NC(=O)COC(C)=O)[C@@H](OC(C)=O)[C@H]1F (some centres undefined) | Non-Toxic |

System: not listed separately
Assay: Inhibition of sialyltransferase in mouse 9464D cells assessed as decrease in lectin binding after 3 days by biotinylated MAL2 lectin and streptavidin-PE based flow cytometry
Type: cell-based
Details: not given
Method in brief: as §3

| EC50 | Compound |
| --- | --- |
| > 102 µM | COC(=O)C1(OC(C)=O)O[C@@H]([C@H](OC(C)=O)[C@@H](COC(C)=O)OC(C)=O)[C@H](NC(=O)COC(C)=O)[C@@H](OC(C)=O)[C@H]1F (some centres undefined) |

System: not listed separately
Assay: Inhibition of sialyltransferase in human HeLa cells assessed as decrease in lectin binding after 3 days by biotinylated MAL2 lectin and streptavidin-PE based flow cytometry
Type: cell-based
Details: not given
Method in brief: as §3

| EC50 | Compound |
| --- | --- |
| 16.6 µM | COC(=O)C1(OC(C)=O)O[C@@H]([C@H](OC(C)=O)[C@@H](COC(C)=O)OC(C)=O)[C@H](NC(=O)COC(C)=O)[C@@H](OC(C)=O)[C@H]1F (some centres undefined) |

System: B16-F10
Assay: Effect on total cell surface glycosylation in mouse B16F10 cells assessed as inhibition of biotinylated PNA lectin binding at 102.4 uM after 3 days by flow cytometry
Type: cell-based
Details: b16-f10, 72 h
Method in brief: as §1

| Compound | Activity |
| --- | --- |
| COC(=O)C1(OC(C)=O)O[C@@H]([C@H](OC(C)=O)[C@@H](COC(C)=O)OC(C)=O)[C@H](NC(=O)COC(C)=O)[C@@H](OC(C)=O)[C@H]1F (some centres undefined) | Non-Toxic |

System: B16-F10
Assay: Cytotoxicity against mouse B16F10 cells assessed as reduction in metabolic activity at <51.2 uM after 3 days by MTT assay
Type: ADME, cell-based
Details: b16-f10, 72 h

| Compound | Activity |
| --- | --- |
| COC(=O)C1(OC(C)=O)O[C@@H]([C@H](OC(C)=O)[C@@H](COC(C)=O)OC(C)=O)[C@H](NC(=O)COC(C)=O)[C@@H](OC(C)=O)[C@H]1F (some centres undefined) | Non-Toxic |
